Results on 12 molecules are retold here after ChEMBL document CHEMBL1135544, “Design, synthesis, and biological activity of hybrid compounds between uramustine and DNA minor groove binder distamycin A” (J Med Chem, 2002).

The assay relates to K562. Briefly: In vitro antitumor activity against human chronic myeloid leukemia K562 cell line. In kind it is functional, cell-based. The essentials: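 K562 cells grown in RPMI 1640 with 10% fetal calf serum and 2 mM glutamine at 37 °C, 5% CO2. Exposed to drug for 1 h at 37 °C in the dark, then centrifuged and washed. Seeded at 10⁴ cells/well, 8 wells per sample, and cultured 4 days. MTT read at 550 nm. IC50 is the dose giving 50% of control OD, mean of at least three experiments.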

As a reminder, the IC50 is the concentration at which inhibition is half-maximal. High values mean lower potency, low ones higher potency. `Cn1cc(NC(=O)c2cc(NC(=O)c3cc(NC(=O)CCCn4cc(N(CCCl)CCCl)c(=O)[nH]c4=O)cn3C)cn2C)cc1C(=O)NCCC(=N)N` gave an IC50 of 7.26 µM.
Molecule `O=C(O)CCCCn1cc(N(CCCl)CCCl)c(=O)[nH]c1=O` yielded an IC50 greater than 100 µM.
Consider `Cn1cc(NC(=O)c2cc(NC(=O)c3cc(NC(=O)CCn4cc(N(CCCl)CCCl)c(=O)[nH]c4=O)cn3C)cn2C)cc1C(=O)NCCC(=N)N`, for which the IC50 stood at 2.54 µM. That is a single-digit micromolar value.
The result for `Oc1ncc(N(CCCl)CCCl)c(O)n1` [URACIL MUSTARD] reads 5.1 µM; that for `O=C(O)CCCCCCn1cc(N(CCCl)CCCl)c(=O)[nH]c1=O`, greater than 100 µM; that for `Cn1cc(NC(=O)c2cc(NC(=O)c3cc(NC(=O)Cn4cc(N(CCCl)CCCl)c(=O)[nH]c4=O)cn3C)cn2C)cc1C(=O)NCCC(=N)N`, 4.06 µM.
In the case of `Cn1cc(NC(=O)c2cc(NC(=O)c3cc(NC=O)cn3C)cn2C)cc1C(=O)NCCC(=N)N`, the IC50 is greater than 100 µM.
Consider `O=C(O)CCCn1cc(N(CCCl)CCCl)c(=O)[nH]c1=O`, for which the IC50 is greater than 100 µM.
Regarding `Cn1cc(NC(=O)c2cc(NC(=O)c3cc(NC(=O)CCCCCn4cc(N(CCCl)CCCl)c(=O)[nH]c4=O)cn3C)cn2C)cc1C(=O)NCCC(=N)N`, inhibition was half-maximal at 0.14 µM (IC50).
Turning to `Cn1cc(NC(=O)c2cc(NC(=O)c3cc(NC(=O)CCCCCCn4cc(N(CCCl)CCCl)c(=O)[nH]c4=O)cn3C)cn2C)cc1C(=O)NCCC(=N)N`, the IC50 was 0.07 µM.
With `Cn1cc(NC(=O)c2cc(NC(=O)c3cc(NC(=O)CCCCn4cc(N(CCCl)CCCl)c(=O)[nH]c4=O)cn3C)cn2C)cc1C(=O)NCCC(=N)N`, half-maximal inhibition (IC50) required 0.11 µM. Compared with the last molecule, the IC50 is about 1.6-fold higher.
Regarding `O=C(O)CCCCCn1cc(N(CCCl)CCCl)c(=O)[nH]c1=O`, the IC50 is greater than 100 µM.
